Results published in ChEMBL document CHEMBL4689842, “EUbOPEN Chemogenomics Library wave 1” (2021).

Tested on: U2OS
Assay: Multiplex assay against U2OS
Assay type: toxicity, cell-based
Details: human
Procedure, shortened: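 Compound was added to live cells that had been stained at seeding with Hoechst33342, BioTracker Green Microtubule Cytoskeleton Dye, MitoTracker Red and Annexin V Alexa Fluor 680, and imaging followed on a CQ1 microscope at 37°C and 5% CO2. CellPathfinder machine-learning gating divided cells into Hoechst high-intensity objects or normal cells, normal cells into healthy, pyknosed or fragmented nuclei, and pyknosed cells into mitotic or apoptotic. Tubulin, mitochondrial-mass and membrane-permeability phenotypes are per cents of healthy-nucleus cells.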

[1] = 12 h, 1 µM, compound concentration 1 uM, replicate 1
[2] = 12 h, 1 µM, compound concentration 1 uM, replicate 2
[3] = 12 h, 10 µM, compound concentration 10 uM, replicate 1
[4] = 12 h, 10 µM, compound concentration 10 uM, replicate 2
[5] = 24 h, 1 µM, compound concentration 1 uM, replicate 1
[6] = 24 h, 1 µM, compound concentration 1 uM, replicate 2
[7] = 24 h, 10 µM, compound concentration 10 uM, replicate 1
[8] = 24 h, 10 µM, compound concentration 10 uM, replicate 2

For CCOc1cc2ncc(C#N)c(Nc3ccc(OCc4cccc(F)c4)c(Cl)c3)c2cc1NC(=O)/C=C/CN(C)C [HKI-357], the “Population Apoptotic (%)” value [1] was 58%, the “Population Fragmented Nuclei (%)” value [1] was 5% and the “Population Healthy Nuclei (%)” value [1] was 86%. For the same molecule, the “Population Hoechst High Intensity Objects (%)” value [1] was 1%, the “Population Membrane Permeable-Phenotype (%)” value [1] was 21% and the “Population Mitochondria Different-Phenotype (%)” value [1] was 12%. The “Population Mitotic Cells (%)” value [1] was 41%, the “Population Normal (%)” value [1] was 98% and the “Population Pyknosed Nuclei (%)” value [1] was 8%. For the same molecule, the “Population Tubulin-Different-Phenotype (%)” value [1] was 14%, the “Total Cell Count” value [1] was 156 and the “Population Apoptotic (%)” value [2] was 25%. For the same molecule, the “Population Fragmented Nuclei (%)” value [2] was 11%, the “Population Healthy Nuclei (%)” value [2] was 84% and the “Population Hoechst High Intensity Objects (%)” value [2] was 16%. The “Population Membrane Permeable-Phenotype (%)” value [2] was 19%, the “Population Mitochondria Different-Phenotype (%)” value [2] was 25% and the “Population Mitotic Cells (%)” value [2] was 75%. For the same molecule, the “Population Normal (%)” value [2] was 83%, the “Population Pyknosed Nuclei (%)” value [2] was 4% and the “Population Tubulin-Different-Phenotype (%)” value [2] was 21%. For the same molecule, the “Total Cell Count” value [2] was 141, the “Population Apoptotic (%)” value [3] was 56% and the “Population Fragmented Nuclei (%)” value [3] was 13%. For the same molecule, the “Population Healthy Nuclei (%)” value [3] was 69%, the “Population Hoechst High Intensity Objects (%)” value [3] was 5% and the “Population Membrane Permeable-Phenotype (%)” value [3] was 43%. For the same molecule, the “Population Mitochondria Different-Phenotype (%)” value [3] was 33%, the “Population Mitotic Cells (%)” value [3] was 43% and the “Population Normal (%)” value [3] was 94%. For the same molecule, the “Population Pyknosed Nuclei (%)” value [3] was 16%, the “Population Tubulin-Different-Phenotype (%)” value [3] was 95% and the “Total Cell Count” value [3] was 210. The “Population Apoptotic (%)” value [4] was 69%, the “Population Fragmented Nuclei (%)” value [4] was 20% and the “Population Healthy Nuclei (%)” value [4] was 65%. For the same molecule, the “Population Hoechst High Intensity Objects (%)” value [4] was 12%, the “Population Membrane Permeable-Phenotype (%)” value [4] was 31% and the “Population Mitochondria Different-Phenotype (%)” value [4] was 39%. For the same molecule, the “Population Mitotic Cells (%)” value [4] was 30%, the “Population Normal (%)” value [4] was 87% and the “Population Pyknosed Nuclei (%)” value [4] was 13%. The “Population Tubulin-Different-Phenotype (%)” value [4] was 88%, the “Total Cell Count” value [4] was 119 and the “Population Apoptotic (%)” value [5] was 32%. For the same molecule, the “Population Fragmented Nuclei (%)” value [5] was 7%, the “Population Healthy Nuclei (%)” value [5] was 82% and the “Population Hoechst High Intensity Objects (%)” value [5] was 2%. The “Population Membrane Permeable-Phenotype (%)” value [5] was 23%, the “Population Mitochondria Different-Phenotype (%)” value [5] was 16% and the “Population Mitotic Cells (%)” value [5] was 67%. For the same molecule, the “Population Normal (%)” value [5] was 97%, the “Population Pyknosed Nuclei (%)” value [5] was 10% and the “Population Tubulin-Different-Phenotype (%)” value [5] was 17%. The “Total Cell Count” value [5] was 172, the “Population Apoptotic (%)” value [6] was 45% and the “Population Fragmented Nuclei (%)” value [6] was 9%. For the same molecule, the “Population Hoechst High Intensity Objects (%)” value [6] was 7%, the “Population Membrane Permeable-Phenotype (%)” value [6] was 10% and the “Population Mitochondria Different-Phenotype (%)” value [6] was 23%. The “Population Mitotic Cells (%)” value [6] was 54%, the “Population Normal (%)” value [6] was 92% and the “Population Pyknosed Nuclei (%)” value [6] was 8%. For the same molecule, the “Population Tubulin-Different-Phenotype (%)” value [6] was 27%, the “Total Cell Count” value [6] was 154 and the “Population Apoptotic (%)” value [7] was 84%. For the same molecule, the “Population Fragmented Nuclei (%)” value [7] was 8%, the “Population Healthy Nuclei (%)” value [7] was 68% and the “Population Hoechst High Intensity Objects (%)” value [7] was 4%. The “Population Membrane Permeable-Phenotype (%)” value [7] was 32%, the “Population Mitochondria Different-Phenotype (%)” value [7] was 58% and the “Population Mitotic Cells (%)” value [7] was 15%. The “Population Normal (%)” value [7] was 95%, the “Population Pyknosed Nuclei (%)” value [7] was 23% and the “Population Tubulin-Different-Phenotype (%)” value [7] was 81%. The “Total Cell Count” value [7] was 272, the “Population Apoptotic (%)” value [8] was 86% and the “Population Healthy Nuclei (%)” value [8] was 74%. The “Population Hoechst High Intensity Objects (%)” value [8] was 12%, the “Population Membrane Permeable-Phenotype (%)” value [8] was 23% and the “Population Mitochondria Different-Phenotype (%)” value [8] was 69%. The “Population Mitotic Cells (%)” value [8] was 13%, the “Population Normal (%)” value [8] was 87% and the “Population Pyknosed Nuclei (%)” value [8] was 17%. The “Population Tubulin-Different-Phenotype (%)” value [8] was 84% and the “Total Cell Count” value [8] was 141.
